Experimental data: ChEMBL document CHEMBL2417552, “Screen of pseudopeptidic inhibitors of human sirtuins 1-3: two lead compounds with antiproliferative effects in cancer cells” (J Med Chem, 2013)
Calls of active or inactive are those of the source. No cut-off for these calls is given here.

Assays:
MCF7 [1] = experiment: Cytotoxicity against human MCF7 cells assessed as cell death at 100 uM after 18 hrs by propidium iodide staining-based FACS flow cytometric analysis; type: functional
A549 [2] = experiment: Cytotoxicity against human A549 cells assessed as cell death at 100 uM after 18 hrs by propidium iodide staining-based FACS flow cytometric analysis; type: functional
MCF7 [3] = experiment: Cell cycle arrest in human MCF7 cells assessed as accumulation at G2 phase at 100 uM after 18 hrs by propidium iodide staining-based FACS flow cytometric analysis (reference value: 14.7%); type: functional
MCF7 [4] = experiment: Cell cycle arrest in human MCF7 cells assessed as accumulation at G1 phase at 100 uM after 18 hrs by propidium iodide staining-based FACS flow cytometric analysis (reference value: 67.6%); type: functional
A549 [5] = experiment: Cell cycle arrest in human A549 cells assessed as accumulation at S phase at 100 uM after 18 hrs by propidium iodide staining-based FACS flow cytometric analysis (reference value: 17.8%); type: functional
MCF7 [6] = experiment: Cytotoxicity against human MCF7 cells at 50 uM by LDH assay; type: functional, cell-based
MCF7 [7] = experiment: Effect on alpha-tubulin acetylation in human MCF7 cells at 50 uM after 6 to 18 hrs by Western blotting analysis; type: functional, cell-based
How it was run: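 MCF-7 cells seeded 24 h ahead, treated for 6 or 18 h, then lysed in M-PER. Lysates run on SDS-PAGE, transferred to nitrocellulose and probed with mouse monoclonal anti-acetylated α-tubulin and anti-total α-tubulin. Detection with peroxidase anti-mouse secondary and ECL Plus.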

[8] = molecular target: T1, NAD-dependent protein deacetylase sirtuin-1 (Homo sapiens) (UniProt Q96EB6); experiment: Inhibition of SIRT1 in etoposide-induced human MCF7 cells assessed as increase in p53 acetylation at Lys382 at 50 uM after 5 hrs by Western blotting analysis; type: cell-based
T1 sequence (whole entry): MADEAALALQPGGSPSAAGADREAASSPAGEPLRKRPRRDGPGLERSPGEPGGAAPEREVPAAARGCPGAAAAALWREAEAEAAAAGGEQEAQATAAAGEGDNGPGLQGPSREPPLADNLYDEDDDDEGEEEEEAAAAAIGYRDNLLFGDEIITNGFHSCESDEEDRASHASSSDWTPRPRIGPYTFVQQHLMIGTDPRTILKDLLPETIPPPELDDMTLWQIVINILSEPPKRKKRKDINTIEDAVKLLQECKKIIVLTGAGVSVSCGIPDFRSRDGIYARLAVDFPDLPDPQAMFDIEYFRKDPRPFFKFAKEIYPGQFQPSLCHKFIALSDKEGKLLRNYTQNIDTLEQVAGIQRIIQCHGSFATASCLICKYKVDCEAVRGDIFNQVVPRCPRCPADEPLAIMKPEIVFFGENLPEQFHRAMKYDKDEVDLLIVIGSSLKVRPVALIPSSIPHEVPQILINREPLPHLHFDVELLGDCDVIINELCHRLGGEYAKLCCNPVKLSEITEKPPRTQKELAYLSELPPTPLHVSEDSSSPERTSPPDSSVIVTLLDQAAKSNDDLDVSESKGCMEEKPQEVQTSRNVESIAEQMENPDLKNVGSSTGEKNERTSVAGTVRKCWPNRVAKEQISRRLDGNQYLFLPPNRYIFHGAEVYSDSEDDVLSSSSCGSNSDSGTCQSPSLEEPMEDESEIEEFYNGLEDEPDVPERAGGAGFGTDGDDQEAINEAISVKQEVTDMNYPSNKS
How it was run: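 MCF-7 cells seeded 24 h ahead, then given 50 μM compound and 100 μM etoposide together for 5 h before harvest. Acetylated p53 detected by Western blot; run once per compound.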

A549 [9] = experiment: Growth inhibition of human A549 cells at >= 50 uM after 48 hrs by sulforhodamine B assay; type: functional, cell-based
[10] = Cytotoxicity against human ARPE19 cells at 20 uM by LDH assay; type: cell-based; details: arpe-19, 20 µM
[11] = Cytotoxicity against human SH-SY5Y cells at 20 uM by LDH assay; type: cell-based
[12] = molecular target: T1, NAD-dependent protein deacetylase sirtuin-1 (Homo sapiens); experiment: Inhibition of SIRT1 in etoposide-induced human SH-SY5Y cells assessed as increase in p53 acetylation at Lys382 at 20 uM after 5 hrs by Western blotting analysis; type: cell-based
How it was run: (§1)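 ARPE-19 or SH-SY5Y cells seeded 24 h ahead, then given 20 μM compound and 100 μM etoposide together for 5 h before harvest. Acetylated p53 detected by Western blot. Mean ± SEM of 2 independent experiments.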

[13] = molecular target: T1, NAD-dependent protein deacetylase sirtuin-1 (Homo sapiens); experiment: Inhibition of SIRT1 in etoposide-induced human ARPE19 cells assessed as increase in p53 acetylation at Lys382 at 20 uM after 5 hrs by Western blotting analysis; type: cell-based; how it was run: as §1
[14] = molecular target: T2, NAD-dependent protein deacetylase sirtuin-2 (Homo sapiens, UniProt Q8IXJ6); experiment: Inhibition of human recombinant GST-tagged SIRT2 using KI179 as substrate preincubated for 5 mins followed by enzyme addition measured after 1 hr by fluorescence assay
T2 sequence (Q8IXJ6 whole entry): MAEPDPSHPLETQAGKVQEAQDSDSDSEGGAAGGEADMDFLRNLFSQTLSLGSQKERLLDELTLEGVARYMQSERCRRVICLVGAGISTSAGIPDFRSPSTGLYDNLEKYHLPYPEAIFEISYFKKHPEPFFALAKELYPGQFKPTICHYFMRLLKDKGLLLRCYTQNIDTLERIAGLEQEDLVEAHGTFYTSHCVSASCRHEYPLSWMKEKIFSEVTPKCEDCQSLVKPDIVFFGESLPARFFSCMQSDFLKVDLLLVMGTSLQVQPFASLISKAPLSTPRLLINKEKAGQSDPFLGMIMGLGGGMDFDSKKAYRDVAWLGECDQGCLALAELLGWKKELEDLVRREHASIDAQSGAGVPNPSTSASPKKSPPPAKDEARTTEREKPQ
How it was run: (§2)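 Fluor de Lys deacetylation assay. […] Mix preincubated 5 min at room temperature, started with enzyme, run 1 h at 37°C. Developer with 2 mM nicotinamide then added for 45 min at 37°C before fluorescence reading.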

[15] = molecular target: T3, NAD-dependent protein deacetylase sirtuin-1 (Homo sapiens, UniProt Q96EB6); experiment: Inhibition of human recombinant GST-tagged SIRT1 using KI177 as substrate preincubated for 5 mins followed by enzyme addition measured after 1 hr by fluorescence assay; how it was run: as §2
T3 sequence (Q96EB6 whole entry): T1 sequence (whole entry)

[16] = molecular target: T4, NAD-dependent protein deacetylase sirtuin-2 (Homo sapiens) (UniProt Q8IXJ6); experiment: Inhibition of human recombinant GST-tagged SIRT2 using KI179 as substrate at 50 uM preincubated for 5 mins followed by enzyme addition measured after 1 hr by fluorescence assay relative to control
T4 sequence (whole entry): T2 sequence (Q8IXJ6 whole entry)
How it was run: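 Recombinant GST-SIRT2, Fluor de Lys assay in SIRT assay buffer. Acetylated peptide KI179 at 0.7 Km (Km 198 µM) and NAD+ at 0.9 Km (reported Km 547 µM). Buffer, substrate, NAD+ and compound in DMSO preincubated 5 min at room temperature. Enzyme added to start; 1 h at 37 °C. Developer with 2 mM nicotinamide added; 45 min at 37 °C; fluorescence read. Mean ± SD, ≥3 experiments.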

[17] = molecular target: T1, NAD-dependent protein deacetylase sirtuin-1 (Homo sapiens); details: at 50 µM
MCF7 [18] = experiment: Growth inhibition of human MCF7 cells at >= 50 uM after 72 hrs by sulforhodamine B assay

inhibition [8]: Active
inhibition [12]: Active
inhibition [13]: Active
IC50 [14]: 2530 nM
IC50 [15]: 890 nM
inhibition [16]: 97%
inhibition [17]: 97%
Compound: COc1ccc(C(=O)CNC(=O)[C@H](CCCCNC(C)=S)NC(=O)OCc2ccccc2)cc1
Activity (MCF7 [1]): inactive
Activity (A549 [2]): inactive
Activity (MCF7 [3]): 8.7%
Activity (MCF7 [4]): 80.5%
Activity (A549 [5]): 7.7%
Activity (MCF7 [6]): inactive
Activity (MCF7 [7]): inactive
growth inhibition (GI) (A549 [9]): Active
Activity [10]: Non-toxic
Activity [11]: Non-toxic
growth inhibition (GI) (MCF7 [18]): Active
